Results reported in ChEMBL document CHEMBL1123507, “Antipicornavirus activity of substituted phenoxybenzenes and phenoxypyridines” (J Med Chem, 1986).
≈ marks a conversion by molar mass, not a printed value.

What was measured:
Enterovirus [1] = test: Antiviral activity against rhinovirus RV-33; assay type: functional
How it was run: (§1)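 HeLa monolayers were seeded at (1.0-1.3) × 10^5 cells/well, grown 24 h at 36 °C in 5% CO2 to 60–75% cover, then refed with maintenance medium (1-2% heat-inactivated FCS) containing two-fold serial compound dilutions made from a 200 μg/mL stock in Me2SO/medium, with final Me2SO ≤0.1%. Cells were challenged with 10-100 TCID50 virus, and CPE was read microscopically at 48 and 72 h. MIC50 was the lowest concentration giving ≥50% CPE reduction versus virus control. Cytotoxicity was the lowest concentration causing cell death, a growth change or a morphology change in uninfected cultures.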

Enterovirus [2] = test: Antiviral activity against rhinovirus RV-68; assay type: functional; how it was run: as §1
Enterovirus [3] = test: Antiviral activity against rhinovirus RV-14; assay type: functional; how it was run: as §1
Enterovirus C = test: Antiviral activity against Poliovirus type 2; assay type: functional
How it was run: (§2)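 HeLa monolayers (1.0-1.3×10^5 cells/well, grown 24 h at 36 °C to 60-75% cover) refed with maintenance E-MEM (1-2% heat-inactivated FCS) holding two-fold serial dilutions from a 200 μg/mL DMSO stock (final DMSO ≤0.1%). Challenged with 10-100 TCID50 virus, 36 °C, 5% CO2. CPE read microscopically at 48 and 72 h. MIC50 is the lowest concentration cutting CPE ≥50% vs virus control.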

Enterovirus [4] = test: Lowest concentration to reduce viral effect by 50% or more against Rhinovirus (RV)-1A; assay type: functional; how it was run: as §1
Enterovirus [5] = test: Lowest concentration to reduce viral effect by 50% or more against Rhinovirus (RV)-2; assay type: functional; how it was run: as §1
Enterovirus [6] = test: Antiviral activity against rhinovirus RV-13; assay type: functional; how it was run: as §1
Mengo virus = test: Antiviral activity against mengo; assay type: functional; conditions: Cardiovirus A; how it was run: as §1
Enterovirus [7] = test: Antiviral activity against rhinovirus RV-64; assay type: functional; how it was run: as §1
Echovirus = test: Antiviral activity against Echo 12; assay type: functional; how it was run: as §1
Coxsackievirus [8] = test: Antiviral activity against rhinovirus Coxsackie B3; assay type: functional; how it was run: as §1
Coxsackievirus [9] = test: Antiviral activity against coxsackie B4; assay type: functional; how it was run: as §1
Enterovirus [10] = test: Antiviral activity against rhinovirus RV-49; assay type: functional; how it was run: as §1
Enterovirus [11] = test: Compound was evaluated for inhibition of rhinovirus RV-Hanks 75%; assay type: functional
Coxsackievirus [12] = test: Ratio of the MIC50 of 6-(4-Nitro-phenoxy)-nicotinonitrile compared to compound obtained in the same test for coxsackie A21; assay type: functional
How it was run: (§3)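 Relative activity was calculated as the MIC50 of the positive control 5-cyano-2-(4-nitrophenoxy)pyridine divided by the MIC50 of the test compound. Both were measured in parallel in the same HeLa CPE test (48/72 h microscopic reading) against RV-1A, RV-2 or coxsackievirus A21.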

HeLa = test: Cytotoxicity concentration in HeLa cells; assay type: cell-based; conditions: human; how it was run: as §1
Enterovirus [13] = test: Antiviral activity against rhinovirus RV-1B; assay type: functional; how it was run: as §1
Enterovirus [14] = test: Antiviral activity against rhinovirus RV-Hanks; assay type: functional; how it was run: as §1
Enterovirus [15] = test: Antiviral activity against rhinovirus RV-4; assay type: functional; how it was run: as §1
Enterovirus [16] = test: Antiviral activity against rhinovirus RV-9; assay type: functional; how it was run: as §1
Coxsackievirus [17] = test: Lowest concentration to reduce viral effect by 50% or more against coxsackie virus A21; assay type: functional; how it was run: as §1
Enterovirus [18] = test: Antiviral activity against rhinovirus RV-32; assay type: functional; how it was run: as §1
Enterovirus [19] = test: Antiviral activity against rhinovirus RV-5; assay type: functional; how it was run: as §1
Enterovirus [20] = test: Antiviral activity against rhinovirus RV-55; assay type: functional; how it was run: as §1
Enterovirus [21] = test: Antiviral activity against rhinovirus RV-29; assay type: functional; how it was run: as §1
Enterovirus [22] = test: Antiviral activity against rhinovirus RV-8; assay type: functional; how it was run: as §1
Enterovirus [23] = test: Compound was evaluated for inhibition of rhinovirus RV-Hanks at a dose of 50 ug/mL by < 50%; assay type: functional
Enterovirus [24] = test: Antiviral activity against rhinovirus RV-21; assay type: functional; how it was run: as §2
Enterovirus [25] = test: Ratio of the MIC50 of 6-(4-Nitro-phenoxy)-nicotinonitrile compared to compound obtained in the same test for Rhinovirus (RV)-1A; assay type: functional; how it was run: as §3
Enterovirus [26] = test: Antiviral activity against rhinovirus RV-10; assay type: functional; how it was run: as §1
Enterovirus [27] = test: Ratio of the MIC50 of 6-(4-Nitro-phenoxy)-nicotinonitrile compared to compound obtained in the same test for Rhinovirus (RV)-2; assay type: functional; how it was run: as §3
Enterovirus [28] = test: Antiviral activity against rhinovirus RV-74; assay type: functional; how it was run: as §1
Enterovirus [29] = test: Antiviral activity against rhinovirus RV-39; assay type: functional; how it was run: as §1
Enterovirus [30] = test: Antiviral activity against rhinovirus RV-44; assay type: functional; how it was run: as §1
Enterovirus [31] = test: Compound was evaluated for inhibition of rhinovirus RV-Hanks at a dose of 50 ug/mL by <50%; assay type: functional
Enterovirus [32] = test: Antiviral activity against rhinovirus Polio 2; assay type: functional; how it was run: as §2

| SMILES | MIC (Enterovirus [1]) [µM] | MIC (Enterovirus [2]) [µM] | MIC (Enterovirus [3]) [µM] | MIC50 (Enterovirus [4]) [µM] | MIC50 (Enterovirus [5]) [µM] | MIC (Enterovirus [6]) [µM] | MIC (Mengo virus) [µM] | MIC (Enterovirus [7]) [µM] | MIC (Echovirus) [µM] | MIC (Coxsackievirus [8]) [µM] | MIC (Coxsackievirus [9]) [µM] | MIC (Enterovirus [10]) [µM] | Inhibition (Enterovirus [11]) [%] | Relative activity (Coxsackievirus [12]) | Toxicity (HeLa) [µM] | MIC (Enterovirus [13]) [µM] | MIC (Enterovirus [14]) [µM] | MIC (Enterovirus [15]) [µM] | MIC (Enterovirus [16]) [µM] | MIC50 (Coxsackievirus [17]) [µM] | further results |
| --- | --- | --- | --- | --- | --- | --- | --- | --- | --- | --- | --- | --- | --- | --- | --- | --- | --- | --- | --- | --- | --- |
| CS(=O)(=O)c1ccc(Oc2ccc(Cl)c(Cl)c2)nc1 | 2 (≈ 0.636 µg/mL) | > 31 | > 31 | 1 (≈ 0.318 µg/mL) | 2 (≈ 0.636 µg/mL) | > 16 | > 16 | 0.94 (≈ 0.299 µg/mL) | < 4.1 | > 7.9 | 39 (≈ 12.4 µg/mL) | < 2 | 65 | 0.65 | 157 | < 0.94 | 31 (≈ 9.86 µg/mL) | 79 (≈ 25.1 µg/mL) | 31 (≈ 9.86 µg/mL) | 20 (≈ 6.36 µg/mL) | MIC (Enterovirus C): > 39 µM; MIC (Enterovirus [18]): 4.1 µM (≈ 1.3 µg/mL); MIC (Enterovirus [19]): > 39 µM; MIC (Enterovirus [20]): < 2 µM; MIC (Enterovirus [21]): 4.1 µM (≈ 1.3 µg/mL); MIC (Enterovirus [22]): > 39 µM; inhibition at 50 µg/mL (Enterovirus [23]): 25%; MIC (Enterovirus [24]): 31 µM (≈ 9.86 µg/mL); Relative activity (Enterovirus [25]): 10.4; MIC (Enterovirus [26]): < 4.1 µM; Relative activity (Enterovirus [27]): 10.4; MIC (Enterovirus [28]): 7.9 µM (≈ 2.51 µg/mL); MIC (Enterovirus [29]): 20 µM (≈ 6.36 µg/mL); MIC (Enterovirus [30]): 16 µM (≈ 5.09 µg/mL) |
| N#Cc1ccc(Oc2ccc([N+](=O)[O-])cc2)nc1 |  |  |  |  |  |  |  |  |  |  |  |  | 85 |  |  |  |  |  |  |  | inhibition at 50 µg/mL (Enterovirus [31]): 8% |
| N#Cc1cc([N+](=O)[O-])ccc1Oc1ccc(Cl)c(Cl)c1 | 0.81 (≈ 0.25 µg/mL) | < 1.9 | 3.2 (≈ 0.989 µg/mL) | 0.26 (≈ 0.0804 µg/mL) | 0.26 (≈ 0.0804 µg/mL) | 0.81 (≈ 0.25 µg/mL) | > 1.6 | 0.52 (≈ 0.161 µg/mL) | 0.97 (≈ 0.3 µg/mL) | 4.9 (≈ 1.51 µg/mL) | 4.9 (≈ 1.51 µg/mL) | 0.81 (≈ 0.25 µg/mL) | 100 | 99.6 | > 324 | 0.81 (≈ 0.25 µg/mL) | 0.42 (≈ 0.13 µg/mL) | 0.97 (≈ 0.3 µg/mL) | 0.42 (≈ 0.13 µg/mL) | 0.52 (≈ 0.161 µg/mL) | MIC (Enterovirus [32]): 1.9 µM (≈ 0.587 µg/mL); MIC (Enterovirus [18]): 0.97 µM (≈ 0.3 µg/mL); MIC (Enterovirus [19]): 2 µM (≈ 0.618 µg/mL); MIC (Enterovirus [20]): 0.81 µM (≈ 0.25 µg/mL); MIC (Enterovirus [21]): 0.81 µM (≈ 0.25 µg/mL); MIC (Enterovirus [22]): 0.52 µM (≈ 0.161 µg/mL); inhibition at 50 µg/mL (Enterovirus [23]): 0%; MIC (Enterovirus [24]): 1.9 µM (≈ 0.587 µg/mL); Relative activity (Enterovirus [25]): 319; MIC (Enterovirus [26]): < 1 µM; Relative activity (Enterovirus [27]): 99.6; MIC (Enterovirus [28]): < 0.97 µM; MIC (Enterovirus [29]): 0.42 µM (≈ 0.13 µg/mL); MIC (Enterovirus [30]): 0.81 µM (≈ 0.25 µg/mL) |
